Results from BindingDB's records for doi:10.1021/jm9504767 (Freie Universität Berlin, 1996).
pKi: −log10 of the molar value.

molecular target: Histamine H3 receptor (Rattus norvegicus, UniProt Q9QYN8); experiment: In vitro antagonistic activity tested against Histamine H3 receptor on synaptosomes from rat cerebral cortex
Method in brief: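 Preloaded 30 min with L-[3H]histidine (0.4 µM) at 37 °C in modified Krebs-Ringer. Washed, resuspended in 2 mM K+ medium, then depolarized 2 min with 2 or 30 mM K+ (final). […] Stopped by rapid centrifugation; liquid scintillation. Ki by Cheng-Prusoff; mean ± SEM, ≥3 determinations.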

Histamine H3 receptor, sequence (Q9QYN8 whole entry): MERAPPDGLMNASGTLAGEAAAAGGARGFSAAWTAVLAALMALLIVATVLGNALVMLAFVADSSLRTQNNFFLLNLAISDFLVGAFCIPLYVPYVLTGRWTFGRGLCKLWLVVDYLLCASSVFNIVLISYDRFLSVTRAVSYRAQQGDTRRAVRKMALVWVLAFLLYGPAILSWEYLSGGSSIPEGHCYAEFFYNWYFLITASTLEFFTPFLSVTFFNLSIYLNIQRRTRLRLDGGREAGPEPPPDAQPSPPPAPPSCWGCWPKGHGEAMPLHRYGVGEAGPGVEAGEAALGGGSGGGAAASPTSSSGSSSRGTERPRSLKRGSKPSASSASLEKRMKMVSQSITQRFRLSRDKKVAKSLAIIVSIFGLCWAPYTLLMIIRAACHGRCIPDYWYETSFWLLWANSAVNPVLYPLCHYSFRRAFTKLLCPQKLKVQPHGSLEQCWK

Row | Structure (SMILES) | pKi
1 | COc1ccc(CCC(=O)OCCCc2cnc[nH]2)cc1I [3-(3-Iodo-4-methoxy-phenyl)-propionic acid 3-(1H-imidazol-4-yl)-propyl ester] | 6.60
2 | O=C(CCc1ccc(I)cc1)OCCCc1cnc[nH]1 [3-(4-Iodo-phenyl)-propionic acid 3-(1H-imidazol-4-yl)-propyl ester] | 7.30
3 | Cc1ccc(C(=O)OCCCc2cnc[nH]2)cc1I [3-Iodo-4-methyl-benzoic acid 3-(1H-imidazol-4-yl)-propyl ester] | 7.50
4 | Nc1c(I)cc(C(=O)OCCCc2cnc[nH]2)cc1I [4-Amino-3,5-diiodo-benzoic acid 3-(1H-imidazol-4-yl)-propyl ester] | 6.80
5 | Ic1cccc(COCCCc2cnc[nH]2)c1 [4-[3-(3-Iodo-benzyloxy)-propyl]-1H-imidazole] | 8.20
6 | Ic1cccc(OCCCc2cnc[nH]2)c1 [4-[3-(3-Iodo-phenoxy)-propyl]-1H-imidazole] | 7.80
7 | Brc1ccc(COCCCc2cnc[nH]2)cc1 [4-[3-(4-Bromo-benzyloxy)-propyl]-1H-imidazole] | 7.90
8 | Ic1ccc(OCCCc2cnc[nH]2)cc1 [4-[3-(4-Iodo-phenoxy)-propyl]-1H-imidazole] | 7.70
9 | Ic1ccc(CCCOCCCc2cnc[nH]2)cc1 [4-{3-[3-(4-Iodo-phenyl)-propoxy]-propyl}-1H-imidazole] | 7.50
